The values that follow come from ChEMBL document CHEMBL1143918, “Novel coumarin glycoside and phenethyl vanillate from Notopterygium forbesii and their binding affinities for opioid and dopamine receptors” (Bioorg Med Chem, 2008).

What all share (assay type): cell-based
Assay [1] deals with Mu-type opioid receptor (Rattus norvegicus, UniProt P33535). As to the kind of experiment: Displacement of [3H]diprenorphine from rat mu opioid receptor expressed in CHO cells. The gist of the method: (§1)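 Competitive inhibition of [3H]diprenorphine binding to human KOR, rat MOR or mouse DOR stably expressed in CHO cells. Compounds screened at 10 μM; those displacing >50% were tested over a concentration range and Ki calculated from competitive inhibition curves.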
Sequence of Mu-type opioid receptor (P33535 whole entry): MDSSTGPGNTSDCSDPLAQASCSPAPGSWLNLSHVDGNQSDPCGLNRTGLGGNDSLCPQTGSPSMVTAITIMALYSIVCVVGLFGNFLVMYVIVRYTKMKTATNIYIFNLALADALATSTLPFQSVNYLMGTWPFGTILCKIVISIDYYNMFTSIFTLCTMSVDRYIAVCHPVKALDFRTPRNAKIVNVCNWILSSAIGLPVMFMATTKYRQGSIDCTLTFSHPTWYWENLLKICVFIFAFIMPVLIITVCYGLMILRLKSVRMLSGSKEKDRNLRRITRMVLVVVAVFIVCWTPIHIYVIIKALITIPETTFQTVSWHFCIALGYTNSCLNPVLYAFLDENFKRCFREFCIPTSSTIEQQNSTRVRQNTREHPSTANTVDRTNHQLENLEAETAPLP

The target in assay [2] is Delta-type opioid receptor (Mus musculus, UniProt P32300). Put plainly: Displacement of [3H]diprenorphine from mouse delta opioid receptor expressed in CHO cells. The procedure, abridged: as §1
Sequence of Delta-type opioid receptor (P32300 whole entry): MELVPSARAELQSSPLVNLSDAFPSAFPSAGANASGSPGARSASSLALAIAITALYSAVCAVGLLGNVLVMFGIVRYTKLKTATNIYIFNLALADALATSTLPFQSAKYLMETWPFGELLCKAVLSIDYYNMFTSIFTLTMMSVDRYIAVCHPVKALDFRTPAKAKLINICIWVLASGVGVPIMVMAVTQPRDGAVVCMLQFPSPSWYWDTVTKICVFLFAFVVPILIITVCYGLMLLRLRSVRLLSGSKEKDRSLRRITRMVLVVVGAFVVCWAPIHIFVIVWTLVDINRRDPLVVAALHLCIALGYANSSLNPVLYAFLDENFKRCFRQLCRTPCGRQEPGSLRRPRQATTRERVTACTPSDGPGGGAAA
Assay [3] addresses Kappa-type opioid receptor (Homo sapiens, UniProt P41145). As to the kind of experiment: Displacement of [3H]diprenorphine from human kappa opioid receptor expressed in CHO cells. The gist of the method: as §1
Assay [4] has as its target D(1A) dopamine receptor (Rattus norvegicus, UniProt P18901). Put plainly: Displacement of [3H]SCH-23390 from rat HA-tagged D1 dopamine receptor expressed in CHO cells. The gist of the method:
(§2)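 Membranes from CHO cells stably expressing HA-tagged rat D1 receptor; cells grown in DMEM/F12 with 10% fetal calf serum and hygromycin B at 37°C, 5% CO2. Binding: 0.2 nM [3H]SCH23390 in 50 mM Tris-HCl, 1 mM EGTA, pH 7.4, room temperature, 1 h, duplicate. Fluphenazine (10 μM) defined nonspecific binding. Screened at 10 μM; compounds displacing >50% taken to Ki from competition curves.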

For assay [5], the target named is D(1A) dopamine receptor (Rattus norvegicus) (UniProt P18901). Put plainly: Displacement of [3H]SCH-23390 from rat HA-tagged D1 dopamine receptor expressed in CHO cells at 10 uM. The procedure, abridged: as §2
Sequence of D(1A) dopamine receptor (Rattus norvegicus) (P18901 whole entry): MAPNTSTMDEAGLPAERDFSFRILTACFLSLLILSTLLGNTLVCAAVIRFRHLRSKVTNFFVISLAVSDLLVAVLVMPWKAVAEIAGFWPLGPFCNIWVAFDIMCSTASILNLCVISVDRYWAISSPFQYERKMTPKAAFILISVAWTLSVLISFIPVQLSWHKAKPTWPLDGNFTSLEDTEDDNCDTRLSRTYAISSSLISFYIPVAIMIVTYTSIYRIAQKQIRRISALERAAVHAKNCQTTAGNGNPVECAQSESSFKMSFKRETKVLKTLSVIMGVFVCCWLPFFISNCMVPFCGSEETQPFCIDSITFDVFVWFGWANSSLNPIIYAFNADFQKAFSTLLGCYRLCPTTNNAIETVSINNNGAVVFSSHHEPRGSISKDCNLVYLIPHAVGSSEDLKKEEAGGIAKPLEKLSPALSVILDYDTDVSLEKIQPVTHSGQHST

Sequence of Kappa-type opioid receptor (P41145 whole entry): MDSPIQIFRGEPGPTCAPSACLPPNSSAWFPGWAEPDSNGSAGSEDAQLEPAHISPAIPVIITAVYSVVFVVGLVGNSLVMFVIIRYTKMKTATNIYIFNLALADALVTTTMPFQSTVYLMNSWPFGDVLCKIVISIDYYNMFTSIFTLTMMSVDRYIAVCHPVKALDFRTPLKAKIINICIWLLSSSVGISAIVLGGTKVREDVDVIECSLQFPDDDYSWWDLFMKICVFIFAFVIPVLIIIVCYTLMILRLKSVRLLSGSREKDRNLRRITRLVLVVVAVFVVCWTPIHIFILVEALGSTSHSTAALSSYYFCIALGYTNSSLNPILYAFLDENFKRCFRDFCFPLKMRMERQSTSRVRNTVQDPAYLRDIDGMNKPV
Sequence of D(1A) dopamine receptor (P18901 whole entry): as the sequence (P18901 whole entry) above

Consider `CC(C)=CC(O)C/C(C)=C/COc1ccc2ccc(=O)oc2c1` (centres undefined) [ANISOCOUMARIN H], for which the Ki was more than 10000 nM in assay [1], more than 10000 nM in assay [2], 2600 nM in assay [3] and more than 10000 nM in assay [4].
`CC(C)=CC(O)C/C(C)=C/COc1c2ccoc2cc2oc(=O)ccc12` (centres undefined) [NOTOPTEROL]: the Ki was more than 10000 nM in assay [1], more than 10000 nM in assay [2], more than 10000 nM in assay [3] and 1420 nM in assay [4]. For the same compound, the Activity in assay [5] was more than 50%.
Turning to `C=C[C@@H](O)C#CC#C[C@@H](O)/C=C\CCCCCCC` [FALCARINDIOL], the inhibition constant Ki turned out to be 1130 nM in assay [1], 1100 nM in assay [2], 2510 nM in assay [3] and 192 nM in assay [4]. The Activity in assay [5] was more than 50%.
